The term pIC50 denotes the negative decadic logarithm of the IC50, by convention in mol/L. By IC50 is commonly meant the concentration that gives 50% inhibition. A low value points to higher potency.

pIC50: −log10 of the molar value.

This note sets out measurements from ChEMBL document CHEMBL3758135 (J Nat Prod, 2015).

One experiment has as its target T1, Prostaglandin E synthase (Homo sapiens, UniProt O14684).
T1 sequence (O14684 whole entry): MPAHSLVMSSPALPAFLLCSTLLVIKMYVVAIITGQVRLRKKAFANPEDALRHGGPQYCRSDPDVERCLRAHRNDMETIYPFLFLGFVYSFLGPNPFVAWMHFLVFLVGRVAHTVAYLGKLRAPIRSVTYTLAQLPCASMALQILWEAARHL
The experiment in a line: Inhibition of mPGES-1 in human IL-1beta-stimulated A549 cell microsomes assessed as reduction of PGE2 formation from PGH2 preincubated for 15 mins by HPLC analysis. In kind it is cell-based. The essentials: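 A549 cells stimulated with 2 ng/mL IL-1β for 72 h at 37 °C, 5% CO2, then sonicated and homogenized. Microsomal pellet collected at 174000g, 1 h, 4 °C. Membranes diluted in 0.1 M K3PO4, pH 7.4, with 2.5 mM glutathione. Compound or vehicle added for 15 min at 4 °C. Reaction started with 20 μM PGH2, stopped after 1 min with FeCl2/citric acid containing 11β-PGE2 internal standard. PGE2 measured by SPE-HPLC.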

Another experiment addresses Histone deacetylase. The experiment in a line: Inhibition of HDAC in human HeLa cell nuclear extract using BML-KI104 Fluor de Lys as substrate by fluorescence-based assay.

Regarding `COc1cc(/C=C/C(=O)CC(=O)/C=C/c2ccc(OCC=C(C)C)c(OC)c2)ccc1O`, the negative-log IC50 (pIC50) at Prostaglandin E synthase was 6.03. At Histone deacetylase, this compound came in with a half-maximal inhibitory concentration (IC50) of 5620 µM.

`COc1cc(/C=C/C(=O)CC(=O)/C=C/c2ccc(OCC=C(C)C)c(OC)c2)ccc1OCC=C(C)C`: on Prostaglandin E synthase, the pIC50 is 5.70. At Histone deacetylase, the IC50 amounted to 347 µM. Consider `COc1cc(/C=C/C(=O)CC(=O)/C=C/c2ccc(OC/C=C(\C)CCC=C(C)C)c(OC)c2)ccc1OC/C=C(\C)CCC=C(C)C`, for which the negative logarithm of the IC50 (pIC50) at Prostaglandin E synthase was 5.70. At Histone deacetylase, this compound yielded an IC50 of 188 µM.

With `COc1cc(/C=C/C(=O)C(CC=C(C)C)(CC=C(C)C)C(=O)/C=C/c2ccc(OCC=C(C)C)c(OC)c2)ccc1OCC=C(C)C`, the pIC50 at Prostaglandin E synthase is 5.70. Consider `COc1cc(/C=C/C(=O)C(CC=C(C)C)C(=O)/C=C/c2ccc(OCC=C(C)C)c(OC)c2)ccc1OCC=C(C)C`, for which the pIC50 at Prostaglandin E synthase is 5.70. Take `COc1cc(/C=C/C(=O)C(C/C=C(\C)CCC=C(C)C)C(=O)/C=C/c2ccc(OC/C=C(\C)CCC=C(C)C)c(OC)c2)ccc1OC/C=C(\C)CCC=C(C)C`: the pIC50 at Prostaglandin E synthase was 5.70. At Histone deacetylase, the IC50 was determined as 217 µM.

Regarding `COc1cc(/C=C/C(=O)CC(=O)/C=C/c2ccc(OC/C=C(\C)CCC=C(C)C)c(OC)c2)ccc1O`, the negative-log IC50 (pIC50) at Prostaglandin E synthase is 5.99. Also, the IC50 on Histone deacetylase turned out to be 495 µM.

`COc1cc(/C=C/C(=O)CC(=O)/C=C/c2ccc(OC/C=C(\C)CC/C=C(\C)CCC=C(C)C)c(OC)c2)ccc1O`: on Prostaglandin E synthase, the pIC50 was 5.70. The 50% inhibitory concentration (IC50) on Histone deacetylase came to 84.2 µM. The matching figures for `COc1cc(/C=C/C(=O)C(C/C=C(\C)CCC=C(C)C)(C/C=C(\C)CCC=C(C)C)C(=O)/C=C/c2ccc(OC/C=C(\C)CCC=C(C)C)c(OC)c2)ccc1OC/C=C(\C)CCC=C(C)C`: 5.70 and 786 µM. The matching figures for `COc1cc(/C=C/C(=O)CC(=O)/C=C/c2ccc(OC/C=C(\C)CC/C=C(\C)CCC=C(C)C)c(OC)c2)ccc1OC/C=C(\C)CC/C=C(\C)CCC=C(C)C`: 5.70 and 122 µM. For `COc1cc(/C=C/C(=O)CC(=O)/C=C/c2ccc(O)c(OC)c2)ccc1O` [CURCUMIN], the pIC50 on Prostaglandin E synthase is 6.66.
